Data reported in PMC8248410 (Chemmedchem, 2021).
Where a SMILES comes first, the peptide text is derived from it.

Test system: HIV‐1NL4‐3
Assay: SEAP reporter cell HIV‐1 infection assay
Assay type: cell-based
Conditions: running text on Table 1 data; compared with P6‐2
In short: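 CEMx174 indicator cells carrying SEAP under SIV LTR control, grown in RPMI 1640 with 10 % heat‑inactivated FCS, glutamine, penicillin and streptomycin. Peptides added to cells before HIV‑1 NL4‑3, which came from 293T transfection supernatant harvested at 48 h and filtered. SEAP activity in supernatant read 3 days post‑infection by commercial kit. Mean and SEM of ≥3 independent experiments; IC50 from fitted curves.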

Row | Compound | HIV‐1 inhibitory activity, result in words
1 | CC(=O)N[C@@H](CC(C)C)C(=O)N[C@@H](CS)C(=O)N[C@@H](CC(=O)O)C(=O)N[C@@H](CS)C(=O)N1CCC[C@H]1C(=O)N[C@@H](CC(N)=O)C(=O)NCC(=O)N1CCC[C@H]1C(=O)N[C@@H](Cc1c[nH]c2ccccc12)C(=O)N[C@H](C(=O)N[C@@H](Cc1c[nH]c2ccccc12)C(=O)N[C@@H](C)C(=O)N1CCC[C@H]1C(=O)N[C@@H](C)C(=O)N[C@@H](Cc1ccccc1)C(=O)N[C@@H](CS)C(=O)N[C@@H](CCC(N)=O)C(=O)N[C@@H](C)C(=O)N[C@H](C(=O)NCC(=O)O)C(C)C)C(C)C [P6‐2‐11] (Ac-LCDCPNGPWVWAPAFCQAVG-OH) | approximately tenfold loss
2 | Ac-LCDCPNGPWAWVPAFCQAVG-OH (cysteine pairing not given here) [P6‐2‐9] | approximately tenfold loss
